Sampled rows, rich in hits. Any-hit rate of the full collection: about 2.6%.
SENP8 block-1: human SENP8 protease inhibitors, primary screen, biochemical, fluorescence, Nedd8 protein substrate, uHTS; AID 602440, 2012; 0.64% of 360,000 active; inhibition, % at 20 µM; recombinant SENP8; in the data active = inhibition mostly above about 40%, no sharp cut-off; inactive = mostly below about 27%
SENP8 block-2: SENP8 protease inhibitors, primary screen, biochemical, luminescence. inhibition, % at 10 µM. purified SENP8, Z-RLRGG-aminoluciferin cleavage. 1.2% of 330,000 active; in the data active = inhibition above about 50%
SENP6 inh: SENP6 protease inhibitors, primary screen, biochemical, luminescence, uHTS. Recombinant SENP6 catalytic domain, aminoluciferin luminescence. inhibition, % at 10 µM. 1.8% of 330,000 active. AID 2599, 2010;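 active = inhibition above about 50% at the single tested dose, limit read from the data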;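 note: plate controls were DMSO wells with enzyme for no effect and DMSO wells lacking enzyme for full effect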
Target sequence (Q9GZR1 628-1112 limits assumed): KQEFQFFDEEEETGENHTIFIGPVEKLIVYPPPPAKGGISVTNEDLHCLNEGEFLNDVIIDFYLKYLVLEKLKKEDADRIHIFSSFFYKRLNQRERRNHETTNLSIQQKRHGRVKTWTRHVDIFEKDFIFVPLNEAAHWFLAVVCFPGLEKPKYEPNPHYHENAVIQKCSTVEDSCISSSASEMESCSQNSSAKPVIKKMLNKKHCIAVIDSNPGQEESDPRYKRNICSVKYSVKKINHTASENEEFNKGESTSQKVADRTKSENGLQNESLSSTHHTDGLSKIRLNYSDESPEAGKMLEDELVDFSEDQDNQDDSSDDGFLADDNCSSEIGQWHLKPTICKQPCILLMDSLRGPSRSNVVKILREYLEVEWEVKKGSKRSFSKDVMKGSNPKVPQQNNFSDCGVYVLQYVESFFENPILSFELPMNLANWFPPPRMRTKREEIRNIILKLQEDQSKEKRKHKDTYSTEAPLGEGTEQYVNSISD
Platelet DG rel: inhibitors of platelet dense granule secretion, primary screen, cell-based, MLPCN, human platelets. human platelet-rich plasma, SFLLRN dense granule ATP release, luminescence. AID 1663, 2009. 0.22% of 300,000 active. inhibition, %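 (compounds screened at 7.5 µM in platelet-rich plasma)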;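 active = mean replicate score, as percent of positive control, at or above 50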
SENP1 inh: human SENP1 catalytic domain inhibitors, primary screen, biochemical, FRET, uHTS; 0.21% of 360,000 active; inhibition, % at 10 µM; recombinant SENP1 catalytic domain, CyPet-SUMO1-YPet FRET cleavage; Sentrin-specific protease 1 (Homo sapiens), Q9P0U3;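 active = inhibition at least 30% at 10 µM, raw YFP signal under a set limit, fluorescence ratio 0.5 to 1.5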;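 note: 0% = enzyme with DMSO and 100% = no enzyme wells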
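System: Recombinant human SENP1 catalytic domain, His6-tagged | Incubation: Enzyme reaction for 50 min at room temperature, dark | Medium: Tris pH 8 with BME, BSA, NP40 and catalase | Also added: 25 nM SUMO1 FRET substrate | Compound: 10 µM single point, 0.5% DMSO | Measured by: FRET fluorescence in CFP and YFP emission channels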
SENP7 block: SENP7 protease inhibitors, primary screen, biochemical, luminescence, uHTS; inhibition, % at 5 µM; recombinant SENP7, Z-RLRGG-aminoluciferin luminescence, 40 min; Sentrin-specific protease 7 (Homo sapiens), Q9BQF6; 1.5% of 330,000 active;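 active = inhibition above about 50% at the single test dose, limit read from the data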;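 note: plate controls were DMSO with enzyme for no effect and no enzyme buffer wells for full effect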
SENP8 inh conf: human SENP8 protease inhibitors, confirmation, biochemical, Nedd8 protein substrate, single concentration; purified SENP8, Nedd8-AMC/pro-Nedd8 cleavage fluorescence, 30 min; shares compounds with SENP8 block-1; 15% of 1,400 active; inhibition, % at 25 µM; in the data active = inhibition mostly above about 39%, no sharp cut-off; inactive = mostly below about 34%
The depositor's hits bear a star; . = not tested or not shown; ! = a repeat was not active.

SMILES	SENP8 block-1	SENP8 block-2	SENP6 inh	Platelet DG rel	SENP1 inh	SENP7 block	SENP8 inh conf
O=C(O)COn1c(-c2ccccc2)nc2ccc(Cl)cc21	-4	-2	-18	-6	2	-4	.
Cc1ccc(CC(=O)O/N=C(\N)c2ccncc2)cc1	7	-10	4	3	4	-3	.
CN(C)c1ccc(NC(=O)CN2CCC(N3CCCCC3)CC2)cc1	42*	4	-2	3	1	1	-12
O=C(O)c1ccc(/C=N/Nc2cccc(C(F)(F)F)c2)cc1	-54	-3	6	7	-16	-25	.
CC(C)C1Cc2c(sc3ncnc(NN)c23)CO1 (centres undefined)	42*	-8	3	-14	3	-11	11
CCOC(=O)/C(=C\c1ccc([N+](=O)[O-])o1)NC(=O)c1ccccc1	42*	-4	-16	-7	1	10	22
CC(=O)c1c(O)c(C)c(O)c2c1OC1=CC(=O)/C(=C(/C)N)C(=O)C12C (centres undefined)	7	.	.	.	2	.	.
Nc1ccc(O)c(-c2nc3ccccc3s2)c1	-34	5	18	10	-26	2	.
Cc1ccc(SCc2nnc(NC(=O)c3ccccc3)s2)cc1	40*	2	3	-4	3	9	12
NNC(=O)c1ccc2nc(-c3ccc(Br)cc3)cn2c1	-352	-7	2	2	1	-9	.
Cc1cc2c(NC(=O)CC(C)(C)CC(=O)O)cccc2nn1	44*	5	10	-2	4	9	6
Cc1ccc(C(=O)Nc2c(-c3ccc(Cl)cc3)[nH][nH]c2=O)cc1	47*	.	.	.	2	.	30
COc1ccc(/C=C/C(=O)NC(=S)Nc2ccc(N3CCN(C(C)=O)CC3)cc2)cc1	51*	-3	-7	8	2	2	13
Cc1ccc2[nH]c(C)c(/C=C/c3cc[n+](C)cc3)c2c1	40*	7	-6	-17	-24	1	32
CC(=O)N(O)CCCCCNC(=O)CCC(=O)N(O)CCCCCNC(=O)CCC(=O)N(O)CCCCCN	50*!	1	-2	-3	2	4	19
c1coc(-c2nnc(-c3ccco3)nn2)c1	87*	55*	73*	1	26	11	70*
c1ccc(Sc2ccccn2)cc1	40*	-4	-16	8	3	-9	15
CCOc1ccc(-c2nnc(SCC(=O)O)n2Cc2ccccc2)cc1	3	-2	-4	-8	0	0	.
Cc1ccc(NC(=O)NC2(C(=O)NCc3ccco3)CCCCC2)cc1	40*	-7	-2	0	3	-3	12
COc1ccc(NC(=O)NNc2cc(N3CCOCC3)nc(N3CCOCC3)n2)cc1	44*	-3	25	-2	1	1	39
Cc1ccc(N2C(=O)[C@@H]3[C@H](C2=O)C2CCCN2[C@@H]3C(=O)c2ccccc2)cc1 (some centres undefined)	11	-7	-15	0	77	-1	.
O=C(Cn1nnc(-c2ccc(F)cc2)n1)NC(=O)NC1CCCCC1	17	.	.	.	0	.	.
O=C(CNC(=O)c1ccccc1F)N/N=C/c1cccs1	42*	-11	-28	-3	0	-5	11
COc1ccccc1C(=O)Nc1nnc(-c2ccc(F)cc2)s1	-135	23	30	6	-1	33	.
CCCCCCCc1c(O)nc(SCCN2CCOCC2)[nH]c1=O	0	-4	-4	-3	2	-1	.
SMILES	SENP8 block-1	SENP8 block-2	SENP6 inh	Platelet DG rel	SENP1 inh	SENP7 block	SENP8 inh conf
Cc1cnc(C)c(Nc2nc(C(N)c3ccccc3)cs2)n1 (centres undefined)	-157	.	.	.	-5	.	.
O=C(NCCCN1CCCCCC1)C1CC(=O)N(CCc2ccccc2)C1 (centres undefined)	56*	3	0	-1	-5	2	9
COc1ccc(Cc2nnc(SCC(=O)N3CCc4ccccc4C3)o2)cc1	39*	0	-12	14	-2	-10	76*
Nc1c(-c2cccc(Cl)c2)cnn1-c1ccccc1	13	21	20	8	2	38	.
O=C(Nc1nccs1)C1CCCCN1S(=O)(=O)c1ccccc1 (centres undefined)	45*	1	14	7	1	-6	-1
Cc1ccc(C(C#N)c2ccc3c(C(F)(F)F)cc(C(F)(F)F)nc3n2)cc1 (centres undefined)	43*	6	-22	0	-6	-3	11
CCOC(=O)CC1C(=O)NCCN1c1nc2ccc(C)cn2c(=O)c1/C=C1\SC(=S)N(C(C)CC)C1=O (centres undefined)	.	6	-10	-9	.	-1	.
CSCCC(NC(=O)COc1ccccc1)C(=O)OC(C)C(=O)Nc1ccccc1C (centres undefined)	8	-6	-8	10	3	17	.
O=[N+]([O-])c1ccc(Nc2ccccc2)c2nonc12	49*	-9	-3	-2	21	1	17
COc1cc(/C=N/N(C)C)ccc1OC(=O)c1ccco1	7	-6	-7	-6	0	1	.
O=C(NO)c1ccccc1O	-5	6	-6	-5	1	2	.
CCOc1ccc(Nc2nc(N)c([N+](=O)[O-])c(N3CCN(C)CC3)n2)cc1	47*	-5	-21	0	2	-5	12
C=CCN(CC=C)C(=S)NC(=O)Cc1cccc2ccccc12	16	-13	5	2	1	-6	.
COC(=O)C1=C(C)NC(C)=C(C(=O)OC)C1c1ccc(-c2cccc([N+](=O)[O-])c2)o1	47*	-7	-11	7	4	-8	37
O=[N+]([O-])c1ccc(-[n+]2nc(-c3ccccc3)nn2-c2ccccc2)cc1	50*	13	-1	0	2	10	45*
CCc1ccccc1N1C(=O)C2CC=CCC2C1=O (centres undefined)	18	-9	-11	-5	8	0	.
O=C(CSC1=NNC(c2ccccn2)S1)Nc1ccccc1 (centres undefined)	48*	4	-18	17	2	9	20
COCCNC(=S)Nc1ccc2nsnc2c1	-70	-9	-11	-3	47	2	.
CCCCN(C=O)c1c(CC)nc2c(OCc3ccccc3C)cccn12	13	.	.	.	-1	.	.
